The source made the active and inactive calls. The calls are words filed in the database; no cut-off is given here.
Columns and labels:
Cavia porcellus [1] = assay: Inhibition of ovalbumin-induced lung eosinophilia in Dunkin-Hartley guinea pig at 0.01 to 3 umol/kg administered intratracheally 24 hrs before ovalbumin challenge; type: functional, organism-based
Outline: (§1)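 Sensitized guinea pigs challenged on day 20 after first sensitization with a 1 h aerosol of OVA (10 μg/mL in saline); sham group received saline aerosol. Compound given intratracheally as a dry powder formulation 2 h or 24 h before challenge. Read-out was airway/lung eosinophil influx.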

Cavia porcellus [2] = assay: Inhibition of ovalbumin-induced lung eosinophilia in Dunkin-Hartley guinea pig at 3 umol/kg administered intratracheally 2 hrs before ovalbumin challenge; type: functional; conditions: inhaled or nasal; outline: as §1
Cavia porcellus [3] = assay: Inhibition of ovalbumin-induced lung eosinophilia in Dunkin-Hartley guinea pig at 1 umol/kg administered intratracheally 2 hrs before ovalbumin challenge; type: functional; conditions: inhaled or nasal; outline: as §1
Cavia porcellus [4] = assay: Inhibition of ovalbumin-induced lung eosinophilia in Dunkin-Hartley guinea pig at 0.1 umol/kg administered intratracheally 2 hrs before ovalbumin challenge; type: functional; conditions: inhaled or nasal; outline: as §1
Cavia porcellus [5] = assay: Inhibition of ovalbumin-induced lung eosinophilia in Dunkin-Hartley guinea pig administered intratracheally 2 hrs before ovalbumin challenge; type: functional; outline: as §1
[6] = Permeability across apical to basolateral side in human Calu3 cells at 1.5 to 7 uM up to 120 mins by LC-MS/MS analysis; type: ADME, cell-based; conditions: calu-3, 2 h
Outline: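 Calu-3 cells grown on Transwell filters in MEM at 37 °C, 5% CO2, for 3 days plus a further 11–27 days until confluent. Compound added apically at 1.5, 3.5 and 7 μM. Receiver compartment sampled at 0, 30, 60, 90, 120 min; quantified by LC−MS/MS.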

[7] = Metabolic stability in lung parenchyma of COPD patients under hydrolytic/proteolytic condition; type: ADME, tissue-based; conditions: human
[8] = Metabolic stability in human plasma assessed as compound remaining at 5 uM after 1 hr by LC-MS/MS analysis; type: ADME, cell-free; conditions: read-out: Stability
Outline: (§2)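 Compound from 5 mM DMSO stock added to plasma at 5 μM final and incubated at 37 °C up to 120 min. Aliquots taken at 0, 15, 30, 60, 90, 120 min and quenched with 2 volumes of chilled acetonitrile, then centrifuged.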

[9] = Metabolic stability in rat plasma assessed as compound remaining at 5 uM after 1 hr by LC-MS/MS analysis; type: ADME, cell-free; conditions: read-out: Stability; outline: as §2
[10] = Half life in human lung slices at 1 uM after 2 hrs by LC-MS/MS analysis; type: ADME, tissue-based
Outline: (§3)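 Fresh lung slices preincubated 1 h at 37 °C under 95% O2/5% CO2 in DMEM/F12 with 10% FCS, then incubated with compound at 1 μM in MEM-Earle without phenol red for up to 2 h. Three replicates for human slices, four for rat. Compound measured by LC−MS/MS at 0, 20, 40, 60, 90, 120 min; testosterone (n = 2) checked slice viability.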

[11] = Half life in rat lung slices at 1 uM after 2 hrs by LC-MS/MS analysis; type: ADME, tissue-based; outline: as §3
Cavia porcellus [12] = assay: Inhibition of ovalbumin-induced lung eosinophilia in Dunkin-Hartley guinea pig at 0.01 umol/kg administered intratracheally 2 hrs before ovalbumin challenge; type: functional; conditions: inhaled or nasal; outline: as §1
U-937 [13] = assay: Selectivity ratio of IC50 for bovine retina PDE6 to IC50 for PDE4 isolated from human U937 cells; type: cell-based
Outline: (§4)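 PDE1 from bovine brain, PDE6 from bovine retina, PDE2/3/5 from human platelets. Each was tested in a radiometric two-step assay at five concentrations, in duplicate, starting at 30 μM with 1:10 serial dilution and 1% DMSO. […] Ratio = PDEx IC50 / PDE4 IC50.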

U-937 [14] = assay: Selectivity ratio of IC50 for human platelet PDE5 to IC50 for PDE4 isolated from human U937 cells; type: cell-based; outline: as §4
U-937 [15] = assay: Selectivity ratio of IC50 for human platelet PDE3 to IC50 for PDE4 isolated from human U937 cells; type: cell-based; outline: as §4
U-937 [16] = assay: Selectivity ratio of IC50 for human platelet PDE2 to IC50 for PDE4 isolated from human U937 cells; type: cell-based; outline: as §4
[17] = target: cGMP-dependent 3',5'-cyclic phosphodiesterase (Homo sapiens, UniProt O00408); assay: Inhibition of human platelet PDE2
Sequence of cGMP-dependent 3',5'-cyclic phosphodiesterase (O00408 whole entry): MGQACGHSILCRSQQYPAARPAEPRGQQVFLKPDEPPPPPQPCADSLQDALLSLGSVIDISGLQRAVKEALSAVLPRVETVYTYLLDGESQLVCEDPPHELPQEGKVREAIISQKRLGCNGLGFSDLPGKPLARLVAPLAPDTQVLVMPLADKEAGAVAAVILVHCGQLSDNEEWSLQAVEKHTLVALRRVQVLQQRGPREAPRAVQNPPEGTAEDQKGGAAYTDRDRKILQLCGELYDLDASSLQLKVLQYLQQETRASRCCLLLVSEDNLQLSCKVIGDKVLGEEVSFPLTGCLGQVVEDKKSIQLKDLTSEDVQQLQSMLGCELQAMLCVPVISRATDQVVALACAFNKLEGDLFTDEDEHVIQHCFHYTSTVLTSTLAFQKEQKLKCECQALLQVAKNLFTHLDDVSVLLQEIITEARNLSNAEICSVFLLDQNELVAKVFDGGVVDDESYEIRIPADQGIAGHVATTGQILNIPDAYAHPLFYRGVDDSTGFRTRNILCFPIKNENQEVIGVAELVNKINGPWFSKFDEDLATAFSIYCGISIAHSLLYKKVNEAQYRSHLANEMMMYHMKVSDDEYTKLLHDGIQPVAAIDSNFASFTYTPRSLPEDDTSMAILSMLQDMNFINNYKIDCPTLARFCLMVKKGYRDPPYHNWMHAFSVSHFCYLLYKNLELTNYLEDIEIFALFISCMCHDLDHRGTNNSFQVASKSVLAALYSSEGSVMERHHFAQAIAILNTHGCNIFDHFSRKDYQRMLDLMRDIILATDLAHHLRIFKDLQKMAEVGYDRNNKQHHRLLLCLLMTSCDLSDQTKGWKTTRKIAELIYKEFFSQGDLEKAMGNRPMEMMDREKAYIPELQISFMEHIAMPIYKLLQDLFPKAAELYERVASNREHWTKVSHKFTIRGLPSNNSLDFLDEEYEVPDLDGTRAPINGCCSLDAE
Outline: (§5)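 Radiometric two-step assay (modified Thompson–Appleman). PDE1 from bovine brain; PDE2, PDE3, PDE5 from human platelets; PDE6 from bovine retina. Compound tested in duplicate at five concentrations, starting at 30 μM with 1:10 serial dilution, 1% final DMSO.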

Phosphodiesterase 3 = Phosphodiesterase 3 (Homo sapiens, UniProt Q14432+Q13370); assay: Inhibition of human platelet PDE3; outline: as §5
[18] = Inhibition of bovine brain PDE1; design: species or system Bos taurus; outline: as §5
[19] = Apparent permeability across human Caco2 cells at 10 uM after 2 hrs by LC-MS/MS analysis; type: ADME, cell-based; conditions: Caco-2
Outline: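 Caco-2 cells cultured 24 h, then switched to enterocyte differentiation medium for 3 days to form monolayers. Test compound 10 μM in DMEM (1% DMSO) added apically; apical pH 6.5, basolateral pH 7.4. After 2 h at 37 °C, apical, basolateral and starting solutions quantified by LC−MS/MS. Papp (nm/s) = flux/initial donor concentration; caffeine and cimetidine run as references.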

[20] = Inhibition of bovine retina PDE6; design: species or system Bos taurus; outline: as §5
[21] = Half life in human lung S9 fraction; type: ADME, tissue-based
Outline: (§6)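 Lung S9 fraction (0.5 mg protein/mL) incubated in duplicate with compound at 1 μM in Dulbecco's buffer pH 7.4, 37 °C, with 1 mM NADPH. Samples taken at 0, 15, 30, 60 min and quenched in ice-cold acetonitrile; unchanged compound measured by LC−MS/MS. Controls were no-NADPH and buffer-only incubations; 7-ethoxyresorufin 1 μM served as phase I positive control.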

[22] = Plasma protein binding in human at 5 uM after 5 hrs by LC-MS/MS analysis; type: ADME, cell-free; conditions: read-out: PPB (converted)
Outline: (§7)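 Equilibrium dialysis: plasma spiked at 5 μM (from 500 μM stock) dialysed against phosphate buffer pH 7.4 for 5 h at 37 °C with slow rotation. Samples extracted with ACN/MeOH containing verapamil internal standard, centrifuged, and analysed by LC−MS/MS.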

[23] = Metabolic stability in human lung S9 fraction assessed as compound remaining at 1 uM after 1 hr by LC-MS/MS analysis; type: ADME; conditions: read-out: Stability; outline: as §6
[24] = Half life in rat lung S9 fraction; type: ADME, tissue-based; outline: as §6
U-937 [25] = assay: Selectivity ratio of IC50 for bovine brain PDE1 to IC50 for PDE4 isolated from human U937 cells; type: cell-based; outline: as §4
[26] = Metabolic stability in rat lung S9 fraction assessed as compound remaining at 1 uM after 1 hr by LC-MS/MS analysis; type: ADME; conditions: read-out: Stability; outline: as §6
[27] = Plasma protein binding in rat at 5 uM after 5 hrs by LC-MS/MS analysis; type: ADME, cell-free; conditions: read-out: PPB (converted); outline: as §7
[28] = n-Octanol-buffer partition coefficient, log D of the compound at pH 7.4 by shake-flask method
Phosphodiesterase 4 [29] = target: T1, Phosphodiesterase 4 (Homo sapiens, UniProt P27815+Q08499+Q07343+Q08493); assay: Inhibition of PDE4 activity in human PBMC assessed as inhibition of LPS-induced TNFalpha release after 18 hrs by ELISA
Outline: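 Human PBMCs plated at 10^5 cells/well in RPMI 1640 without phenol red plus 10% FBS, at 37 °C, 5% CO2. Compound added at 10^-15 to 10^-6 M (final DMSO 0.2%), with E. coli LPS at 3 ng/mL final, for 18 h. TNFα in supernatant measured by paired-antibody ELISA. IC50 from four-parameter logistic nonlinear regression, reported with 95% confidence intervals.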

Phosphodiesterase 4 [30] = target: T1, Phosphodiesterase 4; assay: Inhibition of PDE4 isolated from human U937 cells assessed as […] by LANCE assay; type: cell-free; conditions: u-937
[31] = target: 3',5'-cyclic-AMP phosphodiesterase 4D (Homo sapiens) (UniProt Q08499); conditions: Sf9
Sequence of 3',5'-cyclic-AMP phosphodiesterase 4D (Homo sapiens) (Q08499 whole entry): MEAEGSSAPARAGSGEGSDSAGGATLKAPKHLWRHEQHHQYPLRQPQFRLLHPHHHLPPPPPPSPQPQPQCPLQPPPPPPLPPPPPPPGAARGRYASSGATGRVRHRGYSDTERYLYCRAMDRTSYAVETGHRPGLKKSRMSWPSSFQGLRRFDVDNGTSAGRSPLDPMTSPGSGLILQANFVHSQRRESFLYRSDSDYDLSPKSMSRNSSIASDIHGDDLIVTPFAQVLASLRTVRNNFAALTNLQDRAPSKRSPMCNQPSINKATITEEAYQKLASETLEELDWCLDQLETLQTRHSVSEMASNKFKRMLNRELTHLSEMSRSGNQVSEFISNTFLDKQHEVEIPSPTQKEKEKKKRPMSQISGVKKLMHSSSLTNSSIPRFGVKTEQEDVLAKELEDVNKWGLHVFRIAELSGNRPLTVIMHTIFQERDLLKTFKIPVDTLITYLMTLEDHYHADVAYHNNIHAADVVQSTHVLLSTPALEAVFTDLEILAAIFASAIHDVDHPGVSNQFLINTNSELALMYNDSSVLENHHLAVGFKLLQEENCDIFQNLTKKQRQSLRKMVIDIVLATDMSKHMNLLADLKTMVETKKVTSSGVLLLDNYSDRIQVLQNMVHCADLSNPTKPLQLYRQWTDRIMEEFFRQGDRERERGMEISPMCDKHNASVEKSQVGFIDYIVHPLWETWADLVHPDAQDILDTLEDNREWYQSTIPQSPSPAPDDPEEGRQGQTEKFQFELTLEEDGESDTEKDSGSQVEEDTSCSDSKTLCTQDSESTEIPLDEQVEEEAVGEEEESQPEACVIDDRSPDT

[32] = target: 3',5'-cyclic-AMP phosphodiesterase 4B (Homo sapiens) (UniProt Q07343); conditions: Sf9
Sequence of 3',5'-cyclic-AMP phosphodiesterase 4B (Homo sapiens) (Q07343 whole entry): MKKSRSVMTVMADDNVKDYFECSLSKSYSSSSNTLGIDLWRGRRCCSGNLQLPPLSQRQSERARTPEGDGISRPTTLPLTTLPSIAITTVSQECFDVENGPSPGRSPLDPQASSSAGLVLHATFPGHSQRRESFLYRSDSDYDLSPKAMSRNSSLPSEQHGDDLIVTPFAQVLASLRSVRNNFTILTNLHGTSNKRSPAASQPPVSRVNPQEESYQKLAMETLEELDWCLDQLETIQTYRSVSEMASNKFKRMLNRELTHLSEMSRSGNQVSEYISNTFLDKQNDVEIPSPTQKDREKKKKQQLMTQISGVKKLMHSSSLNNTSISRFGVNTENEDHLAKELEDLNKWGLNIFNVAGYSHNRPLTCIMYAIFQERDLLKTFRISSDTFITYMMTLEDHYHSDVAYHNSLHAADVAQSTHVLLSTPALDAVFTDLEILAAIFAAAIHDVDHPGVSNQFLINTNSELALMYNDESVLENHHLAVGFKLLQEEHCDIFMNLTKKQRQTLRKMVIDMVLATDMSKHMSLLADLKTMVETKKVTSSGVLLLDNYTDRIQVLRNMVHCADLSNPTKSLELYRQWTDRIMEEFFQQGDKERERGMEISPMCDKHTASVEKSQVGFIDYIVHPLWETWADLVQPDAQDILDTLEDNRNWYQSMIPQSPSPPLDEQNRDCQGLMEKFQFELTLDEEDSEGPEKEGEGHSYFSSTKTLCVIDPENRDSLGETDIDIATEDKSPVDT

Question: With CS(=O)(=O)Nc1ccc(C(=O)O[C@@H](Cc2c(Cl)c[n+]([O-])cc2Cl)c2ccc(OC(F)F)c(OCC3CC3)c2)cc1OCC1CC1 as the compound, how does the inhibition (Cavia porcellus [1]) read?
Answer: The inhibition was “Active”.

Question: And the inhibition in vivo at 3 µmol/kg (Cavia porcellus [2])?
Answer: The inhibition in vivo at 3 µmol/kg was 100%.

Question: And the inhibition in vivo at 1 µmol/kg (Cavia porcellus [3])?
Answer: Its inhibition in vivo at 1 µmol/kg is 83%.

Question: And the inhibition in vivo at 0.1 µmol/kg (Cavia porcellus [4])?
Answer: The inhibition in vivo at 0.1 µmol/kg was 66%.

Question: And the inhibition (Cavia porcellus [5])?
Answer: The inhibition was “Dose-dependent effect”.

Question: And the ED50 (Cavia porcellus [5]; inhaled or nasal)?
Answer: Its ED50 is 0.016 µmol/kg.

Question: And the permeability [6]?
Answer: The permeability was “impermeable”.

Question: What about the Stability [7] of the same compound?
Answer: The Stability was “Stable”.

Question: What about the remaining at 1 h, 5 µM [8] of the same compound?
Answer: The remaining at 1 h, 5 µM was 100%.

Question: What about the remaining at 1 h, 5 µM [9] of the same compound?
Answer: The remaining at 1 h, 5 µM was 100%.

Question: What about the half-life at 1 µM [10] of the same compound?
Answer: Its half-life at 1 µM is 3.95 h.

Question: What about the half-life at 1 µM [11] of the same compound?
Answer: Its half-life at 1 µM is 2.87 h.

Question: And the inhibition in vivo at 0.01 µmol/kg (Cavia porcellus [12])?
Answer: The inhibition in vivo at 0.01 µmol/kg was 47%.

Question: And the Ratio IC50 (U-937 [13])?
Answer: The Ratio IC50 was over 20000.

Question: And the Ratio IC50 (U-937 [14])?
Answer: Its Ratio IC50 is over 20000.

Question: And the Ratio IC50 (U-937 [15])?
Answer: Its Ratio IC50 is over 20000.

Question: And the Ratio IC50 (U-937 [16])?
Answer: Its Ratio IC50 is over 20000.

Question: What about the IC50 [17] of the same compound?
Answer: Its IC50 is over 1 µM.

Question: What about the IC50 (Phosphodiesterase 3) of the same compound?
Answer: The IC50 was over 1 µM.

Question: What about the IC50 [18] of the same compound?
Answer: The IC50 was over 1 µM.

Question: What about the Papp at 2 h, 10 µM [19] of the same compound?
Answer: The Papp at 2 h, 10 µM was under 1 ×10⁻⁶ cm/s.

Question: What about the IC50 [20] of the same compound?
Answer: The IC50 was over 1 µM.

Question: What about the half-life [21] of the same compound?
Answer: Its half-life is over 4.67 h.

Question: What about the fraction unbound at 5 h, 5 µM [22] of the same compound?
Answer: Its fraction unbound at 5 h, 5 µM is 0.0002.

Question: And the remaining at 1 h, 1 µM [23]?
Answer: Its remaining at 1 h, 1 µM is 100%.

Question: What about the half-life [24] of the same compound?
Answer: The half-life was 3.15 h.

Question: What about the Ratio IC50 (U-937 [25]) of the same compound?
Answer: The Ratio IC50 was over 20000.

Question: What about the remaining at 1 h, 1 µM [26] of the same compound?
Answer: Its remaining at 1 h, 1 µM is 88%.

Question: What about the fraction unbound at 5 h, 5 µM [27] of the same compound?
Answer: Its fraction unbound at 5 h, 5 µM is 0.008.

Question: And the logD [28]?
Answer: The logD was 4.48.

Question: And the IC50 (Phosphodiesterase 4 [29])?
Answer: The IC50 was 60 pM.

Question: What about the IC50 (Phosphodiesterase 4 [30]) of the same compound?
Answer: Its IC50 is 40 pM.

Question: And the T1/2 [31]?
Answer: The T1/2 was over 20 h.

Question: And the T1/2 [32]?
Answer: Its T1/2 is over 20 h.
